Assay outcomes from PubChem BioAssay.
Shown are actives, neighbours in structure and some others; about 2.7% of the full set was active somewhere.
PAFAH1B3 inh: PAFAH1B3 enzyme inhibitors, primary screen, biochemical, fluorescence polarization, human; Platelet-activating factor acetylhydrolase IB subunit alpha1 (Homo sapiens), Q15102; recombinant PAFAH1B3, FP-rhodamine probe; inhibition, % at 3.39 µM; actives 0.28% (n = 340,000); AID 492972, 2010;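 active = inhibition above the screen-wide average of all tested compounds plus 3 SD, cut at about 25% in these data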;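 also: 0% = enzyme with DMSO only and 100% = wells lacking PAFAH1B3 protein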
Target sequence (Q15102 whole entry, looked up): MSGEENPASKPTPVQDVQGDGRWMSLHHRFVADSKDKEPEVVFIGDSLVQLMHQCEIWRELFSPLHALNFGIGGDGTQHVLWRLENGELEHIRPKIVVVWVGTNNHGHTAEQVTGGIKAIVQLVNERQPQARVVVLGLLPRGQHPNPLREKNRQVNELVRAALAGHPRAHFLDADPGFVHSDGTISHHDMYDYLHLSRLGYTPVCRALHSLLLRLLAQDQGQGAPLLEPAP
PAFAH1B2 FP inh: PAFAH1B2 enzyme inhibitors, primary screen, biochemical, fluorescence polarization, human | AID 492953, 2010 | actives 1.2% (n = 340,000) | recombinant PAFAH1B2, FP-rhodamine activity probe | inhibition, % at 3.39 µM;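 active = inhibition above the mean of all tested compounds plus 3 SD, cut at about 24% in these data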;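 also: 0% = enzyme with DMSO and 100% = wells lacking PAFAH1B2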
ARFGAP1 inh: inhibitors of rat ARFGAP1 GAP activity, primary screen, biochemical, fluorescence polarization, GDP tracer; ADP-ribosylation factor GTPase-activating protein 1 (Rattus norvegicus), Q62848; Arfgap1-stimulated ARF1 GTP hydrolysis, GDP FP detection; inhibition, % at 16.5 µM; actives 0.26% (n = 360,000);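 active = inhibition above a per-plate limit, mean inhibition of low control wells plus 3 SD, cut at about 25% in these data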;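 also: 0% = DMSO wells with enzyme and 100% = wells lacking Arfgap1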
Target sequence (Q62848 1-136 limits assumed): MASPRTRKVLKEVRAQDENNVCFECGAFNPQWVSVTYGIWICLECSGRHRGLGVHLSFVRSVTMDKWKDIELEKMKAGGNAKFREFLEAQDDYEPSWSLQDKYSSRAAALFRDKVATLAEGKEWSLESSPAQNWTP
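Material: rat Arfgap1 catalytic domain, aa 1-136; also added: human ARF1(Δ1-17)-GTP substrate; compound dosing: one concentration, 16.5 µM, DMSO 1.26%; incubation: GTP hydrolysis reaction 2 h at 25 °C; measured by: Tracer-displacement fluorescence polarization with EDTA stop, 620/688 nm; evaluation: % inhibition from polarization; repeats: one replicate per compound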
pPAFAH inh: pPAFAH enzyme inhibitors, primary screen, biochemical, fluorescence polarization, human; AID 463082, 2010; actives 1.5% (n = 330,000); recombinant pPAFAH, FP-rhodamine probe fluorescence polarization; Platelet-activating factor acetylhydrolase (Homo sapiens), Q13093; inhibition, % at 3.39 µM;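 active = inhibition above the mean inhibition across the screen plus 3 SD, cut at about 25% in these data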;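 also: inhibitors block binding of the rhodamine activity-based probe so polarization drops; 0% = enzyme with DMSO and 100% = wells lacking pPAFAH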
ASAP1 inh: inhibitors of human ASAP1 ArfGAP activity, primary screen, biochemical, fluorescence polarization; Arf-GAP with SH3 domain, ANK repeat and PH domain-containing protein 1 (Homo sapiens), …; ASAP1-stimulated ARF1 GTP hydrolysis, GDP FP detection; inhibition, % at 16.5 µM; actives 0.19% (n = 360,000); AID 624377, 2012; in the data active = inhibition above about 25%;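 also: 0% = vehicle with enzyme and substrate and 100% = no enzyme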
PAFAH2 inh: PAFAH2 enzyme inhibitors, primary screen, biochemical, fluorescence polarization, human. Platelet-activating factor acetylhydrolase 2, cytoplasmic (Homo sapiens), Q99487. recombinant PAFAH2, FP-rhodamine activity probe. inhibition, % at 3.39 µM. actives 0.99% (n = 340,000). AID 492956, 2010;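 active = inhibition above the mean over all tested compounds plus 3 SD, cut at about 30% in these data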;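 also: inhibitors block probe labeling of enzyme so polarization drops; 0% = enzyme with DMSO and 100% = wells lacking PAFAH2 protein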
ARFGAP1 inh conf: ARFGAP1 inhibitor hit confirmation, biochemical, fluorescence polarization, triplicate | inhibition, % at 16.5 µM | shares compounds with ARFGAP1 inh | actives 30% (n = 890) | ARFGAP1-stimulated ARF1 GTP hydrolysis, GDP tracer FP;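 active = average inhibition over triplicates above the hit cutoff set in the earlier primary screen, cut at about 25% in these data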;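 also: 0% = Arfgap1 plus ARF1-GTP with DMSO and 100% = wells lacking Arfgap1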
Numbers without * were called inactive; x = not tested or not shown.

SMILES	PAFAH1B3 inh	PAFAH1B2 FP inh	ARFGAP1 inh	pPAFAH inh	ASAP1 inh	PAFAH2 inh	ARFGAP1 inh conf
COc1ccccc1N1CCN(C(=O)c2cc3n(n2)C(C(F)(F)F)CC(c2ccco2)N3)CC1 (stereo not drawn)	7.6	0.6	29.9*	6.4	0.3	-9.2	-3.4
O=c1nc2n(CCO)c3ccccc3cc-2c(=O)[nH]1	7.7	3.8	-1.6	x	-2.3	1.9	x
Cc1ccc2nc(N3C(=O)C(O)=C(C(=O)c4ccc(C)o4)C3c3cccc(O)c3)sc2c1 (stereo not drawn)	4.8	-3.3	34.3*	4.8	18.9	12.8	51.5*
CCOC(=O)c1ccccc1NC(=O)COC(=O)c1ccccc1C(=O)N(C)c1ccccc1	2.6	1.2	5.7	3.6	0.3	6.0	x
CCCCCn1c(=O)[nH]c2cc(C(=O)N3CCN(C(=O)OCC)CC3)ccc2c1=O	6.0	-1.5	25.0*	3.1	-5.6	11.8	5.2
CCOC(=O)c1c(NC(=O)C[n+]2ccc(N(C)C)cc2)sc(C)c1C	1.9	1.4	25.1*	-2.4	13.7	10.3	6.6
O=C(CSc1nc2c(c(=O)n1-c1ccc(Br)cc1)SCC2)NCc1ccco1	4.4	3.1	29.3*	5.3	-3.0	6.0	-2.7
O=C(OC1C2C=CC1C1C(=O)NC21)c1ccccc1 (stereo not drawn)	x	x	8.5	x	2.0	x	x
CCCCOC(=O)NC(NCC(O)c1ccccc1)(C(F)(F)F)C(F)(F)F (stereo not drawn)	2.4	0.1	30.7*	1.6	4.7	3.9	-5.8
O=C(CSc1nnc(COc2ccc(Cl)cc2)o1)NC1CC2CCC1C2 (stereo not drawn)	4.8	24.2*	30.1*	9.7	0.1	2.5	3.2
O=C(Cc1c[nH]c2ccccc12)Nc1ccc(Nc2cccnc2)c(-c2cc(F)cc(F)c2)c1	x	x	25.1*	x	4.6	x	20.1
CC1(c2nnc(Cc3ccccc3)o2)CC(c2ccncc2)=NO1 (stereo not drawn)	15.5	8.6	42.7*	4.4	1.2	-8.4	2.2
N#Cc1ccc(Nc2nc(-c3ccccc3)cs2)cc1	x	x	30.3*	x	0.1	x	14.3
O=C(CN1C(=O)NC2(CCCCC2)C1=O)Nc1ccc(F)cc1	-3.0	4.8	5.7	0.3	5.7	2.0	x
CCN1CCN(c2ccc(S(=O)(=O)N3CCCCC3)cc2NC(=O)/C=C/c2ccc(F)cc2)CC1	3.3	3.6	12.4	0.6	6.4	5.5	x
C=CCn1c(=NC(=O)c2cccs2)sc2cccc(OC)c21	-0.5	-3.2	31.3*	-7.5	-1.3	-11.3	0.5
N#Cc1c(NCCN)nc(-c2ccccc2)c2c1CCCC2	1.7	3.5	3.4	0.5	-8.5	6.8	x
Cc1cn([C@H]2C[C@H](O)[C@@H](CCC(=O)NC(c3ccccc3)c3ccccc3)O2)c(=O)[nH]c1=O	4.3	1.9	0.9	x	0.5	-0.5	x
O=S(=O)(c1ccc(C(F)(F)F)cc1)N1CCCc2nc(-c3ccc(Br)cc3)ccc21	x	x	2.7	x	1.1	x	x
Cc1cccc2nc(-c3cccc(NC(=O)c4ccc(Cl)cc4)c3)cn12	-9.2	-4.0	57.7*	-2.0	15.3	-17.7	24.4
COc1ccc(N2CC(C(=O)Nc3ccc(S(=O)(=O)Nc4nccs4)cc3)CC2=O)c(OC)c1 (stereo not drawn)	8.3	-2.2	24.7*	4.6	1.9	4.3	0.2
Cc1ccc(S(=O)(=O)N/N=C\c2cn(CC(N)=O)c3ccccc23)cc1	4.5	15.9	29.9*	5.9	0.3	0.9	-7.0
Cc1noc(C)c1COC(=O)c1csc2c1CCC(C)C2 (stereo not drawn)	8.3	0.4	3.7	2.3	-12.5	5.7	x
